Reference: ChEMBL document CHEMBL1124089, “Binaltorphimine-related bivalent ligands and their kappa opioid receptor antagonist selectivity” (J Med Chem, 1988)

Tests used:
[1] = target: T1, Opioid receptor (mu and kappa) (Cavia porcellus) (UniProt P41144+P97266); test: Ratio of IC50 ethylketazocine and antagonist binding to opioid receptor; format: protein assay
[2] = Ratio of IC50 morphine and antagonist binding to opioid receptor
[3] = target: Delta-type opioid receptor (Mus musculus) (UniProt P32300); test: Ratio of IC50 DADLE and antagonist binding to delta opioid receptor; Not calculated
Chain of Delta-type opioid receptor (Mus musculus) (P32300 whole entry): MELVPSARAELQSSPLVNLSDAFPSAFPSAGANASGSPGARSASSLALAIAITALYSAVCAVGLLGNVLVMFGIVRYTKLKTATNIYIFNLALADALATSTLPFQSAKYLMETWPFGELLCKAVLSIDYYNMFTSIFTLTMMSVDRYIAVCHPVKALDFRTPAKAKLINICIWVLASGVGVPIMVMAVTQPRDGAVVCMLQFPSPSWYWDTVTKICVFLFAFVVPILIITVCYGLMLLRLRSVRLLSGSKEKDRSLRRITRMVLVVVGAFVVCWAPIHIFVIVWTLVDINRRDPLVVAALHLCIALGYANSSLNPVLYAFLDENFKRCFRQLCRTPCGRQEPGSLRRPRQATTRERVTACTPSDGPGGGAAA

[4] = target: Delta-type opioid receptor (Mus musculus) (UniProt P32300); test: Ratio of IC50 DADLE and antagonist binding to delta opioid receptor
[5] = target: Delta-type opioid receptor (Mus musculus, UniProt P32300); test: Agonistic activity in mouse vas deferens; format: functional, tissue-based
Chain of Delta-type opioid receptor (P32300 whole entry): as above

[6] = target: T2, Opioid receptor (mu and kappa) (Cavia porcellus, UniProt P41144+P97266); test: Agonistic activity in guinea pig ileal longitudinal muscle; format: functional, tissue-based, Muscle tissue
[7] = Ratio of antagonistic activity for delta and kappa receptors; format: functional
Outline: (§1)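 Selectivity ratios mu/kappa and delta/kappa calculated from Ke values; Ke = [antagonist]/(IC50 ratio − 1), using ethylketazocine (kappa) and morphine (mu) in GPI and DADLE (delta) in MVD.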

[8] = target: Delta-type opioid receptor (Mus musculus) (UniProt P32300); test: Antagonistic activity for Opioid receptor delta 1 in mouse vas deferens preparation at 100 nM; format: functional
[9] = target: T1, Opioid receptor (mu and kappa) (Cavia porcellus); test: Ratio of antagonistic activity for mu and kappa receptors; format: functional; outline: as §1
[10] = target: Kappa-type opioid receptor (Cavia porcellus) (UniProt P41144); test: Antagonistic activity for Opioid receptor kappa 1 of guinea pig ileal longitudinal muscle at 100 nM; format: functional
Chain of Kappa-type opioid receptor (Cavia porcellus) (P41144 whole entry): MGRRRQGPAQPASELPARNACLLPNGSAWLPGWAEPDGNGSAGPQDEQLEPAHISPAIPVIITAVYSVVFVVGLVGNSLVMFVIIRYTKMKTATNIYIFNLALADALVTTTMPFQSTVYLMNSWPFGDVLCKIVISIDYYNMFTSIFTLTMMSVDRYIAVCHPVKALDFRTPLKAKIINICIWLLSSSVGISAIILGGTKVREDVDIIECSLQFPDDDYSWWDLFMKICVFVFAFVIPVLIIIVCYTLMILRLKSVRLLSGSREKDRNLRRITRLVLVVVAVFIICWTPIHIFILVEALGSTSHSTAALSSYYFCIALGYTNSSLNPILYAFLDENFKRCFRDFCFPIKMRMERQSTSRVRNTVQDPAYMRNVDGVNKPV

[11] = target: Mu-type opioid receptor (Cavia porcellus) (UniProt P97266); test: Antagonistic activity for Opioid receptor mu 1 in guinea pig ileal longitudinal muscle at 100 nM; format: functional
Chain of Mu-type opioid receptor (Cavia porcellus) (P97266 whole entry): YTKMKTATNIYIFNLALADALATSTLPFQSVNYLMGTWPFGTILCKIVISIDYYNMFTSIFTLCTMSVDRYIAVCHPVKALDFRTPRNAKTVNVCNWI

[12] = target: Delta-type opioid receptor (Mus musculus) (UniProt P32300); conditions: Vas deferens, 200 nM
[13] = target: Mu-type opioid receptor (Cavia porcellus) (UniProt P97266); conditions: 20 nM
[14] = target: T2, Opioid receptor (mu and kappa); test: Agonistic activity in guinea pig ileal longitudinal muscle after beta-FNA (200 nM) 60 min treatment; format: functional, tissue-based, Muscle tissue
Outline: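 GPI pretreated with beta-FNA so that functional mu receptors are absent; agonist IC50 determined in this tissue and compared with IC50 in untreated GPI.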

[15] = target: Mu-type opioid receptor (Cavia porcellus) (UniProt P97266); test: Antagonistic activity for Opioid receptor mu 1 in guinea pig ileal longitudinal muscle at 200 nM; format: functional
[16] = target: Kappa-type opioid receptor (Cavia porcellus) (UniProt P41144); test: Antagonistic activity for Opioid receptor kappa 1 in guinea pig ileal longitudinal muscle at 200 nM; format: functional
[17] = target: Delta-type opioid receptor (Mus musculus) (UniProt P32300); test: Antagonistic activity for Opioid receptor delta 1 in mouse vas deferens at 200 nM; format: functional, tissue-based
[18] = target: Mu-type opioid receptor (Cavia porcellus) (UniProt P97266); conditions: 100 nM
[19] = target: Delta-type opioid receptor (Mus musculus) (UniProt P32300); conditions: Vas deferens, 20 nM
[20] = target: Kappa-type opioid receptor (Cavia porcellus) (UniProt P41144); test: Antagonistic activity for Opioid receptor kappa 1 in guinea pig ileal longitudinal muscle at 20 nM; format: functional

T1 sequence (P41144 whole entry, looked up): as the sequence (P41144 whole entry) above
T1 sequence (P97266 whole entry, looked up): as the sequence (P97266 whole entry) above

Structure (SMILES)	Ratio [1]	Ratio [2]	Ratio [4]	IC50 [5] [nM]	IC50 [6] [nM]	Selectivity ratio [7]	Selectivity ratio [9]	Ke [10] [nM]	further results
CC(=O)Oc1ccc2c3c1O[C@H]1c4[nH]c5c(c4C[C@@]4(OC(C)=O)[C@@H](C2)N(CC2CC2)CC[C@]314)C[C@@]1(OC(C)=O)[C@H]2Cc3ccc(OC(C)=O)c4c3[C@@]1(CCN2CC1CC1)[C@H]5O4	1.6	1.2							Ratio [3]: 1.4
COc1ccc2c3c1O[C@H]1c4[nH]c5c(c4C[C@H]4[C@@H](C2)N(C)CC[C@]314)C[C@H]1[C@H]2Cc3ccc(OC)c4c3[C@@]1(CCN2C)[C@H]5O4	0.43	0.51	0.93	1000	330				
CC(=O)O[C@@]12Cc3c([nH]c4c3C[C@@]3(OC(C)=O)[C@H]5Cc6ccc(O)c7c6[C@@]3(CCN5CC3CC3)[C@H]4O7)[C@@H]3Oc4c(O)ccc5c4[C@@]31CCN(CC1CC1)[C@@H]2C5	261	3.4	9.2			32	111	0.38	Ke [8]: 12 nM; Ke [11]: 42 nM
CN1CC[C@]23c4c5ccc(O)c4O[C@H]2c2[nH]c4c(c2C[C@H]3[C@H]1C5)C[C@H]1[C@H]2Cc3ccc(O)c5c3[C@@]1(CCN2C)[C@H]4O5	0.79	0.68	0.85	52	53				
Oc1ccc2c3c1O[C@H]1c4[nH]ccc4C[C@@]4(O)[C@@H](C2)N(CC2CC2)CC[C@]314	49.5	155	32.3			1.5	0.3	2.1	Ke [8]: 3.2 nM; Ke [11]: 0.65 nM
Oc1ccc2c3c1O[C@H]1c4[nH]c5c(c4C[C@@]4(O)[C@@H](C2)N(CC2CC2)CC[C@]314)C[C@@]1(O)[C@H]2Cc3ccc(O)c4c3[C@@]1(CCN2CC1CC1)[C@H]5O4	49.1	2.6	2			49	32	0.41	Ke [12]: 20 nM; Ke [13]: 13 nM
CN1CC[C@]23c4c5ccc(O)c4O[C@H]2c2[nH]c4c(c2C[C@@]3(O)[C@H]1C5)C[C@@]1(O)[C@H]2Cc3ccc(O)c5c3[C@@]1(CCN2C)[C@H]4O5	1.6	0.88	1.1	170	250				IC50 [14]: 2630 nM
COc1ccc2c3c1O[C@H]1c4[nH]c5c(c4C[C@@]4(O)[C@@H](C2)N(CC2CC2)CC[C@]314)C[C@@]1(O)[C@H]2Cc3ccc(O)c4c3[C@@]1(CCN2CC1CC1)[C@H]5O4	153	6.3	5.4			35	29		Ke [15]: 38 nM; Ke [16]: 1.3 nM; Ke [17]: 45 nM
Cn1c2c(c3c1[C@@H]1Oc4c(O)ccc5c4[C@@]14CCN(CC1CC1)[C@H](C5)[C@]4(O)C3)C[C@@]1(O)[C@H]3Cc4ccc(O)c5c4[C@@]1(CCN3CC1CC1)[C@H]2O5	148	2.8	4.5			41	79	0.14	Ke [18]: 11 nM; Ke [19]: 5.7 nM
COc1ccc2c3c1O[C@H]1c4[nH]c5c(c4C[C@@]4(O)[C@@H](C2)N(CC2CC2)CC[C@]314)C[C@@]1(O)[C@H]2Cc3ccc(OC)c4c3[C@@]1(CCN2CC1CC1)[C@H]5O4	3.8	0.8	0.6						Ke [20]: 7.1 nM
